Screening data: PubChem BioAssay, several laboratories
RGS4 pot = potentiators or activators of RGS4 | HEK293 M3R/inducible RGS4, carbachol calcium flux Fluo4; hits give low values | B-score at 10 µM | 310,000 tested, 0.92% active;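 active = B-score of the integrated calcium signal more than 4 SD below the library mean, with starting fluorescence not abnormally high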;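 also: negative B-score means reduced calcium response which marks RGS4 activation or potentiation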
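Assay system: Inducible-RGS4 HEK293 cells carrying M3 receptor | Schedule: Compound preincubation 20 min at room temperature before agonist | Signal: Kinetic calcium fluorescence imaging with Fluo4-AM dye, 2 µM | Read-out basis: B score from integrated fluorescence ratio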
MrgX1 antag = antagonists of human MrgX1 receptor; Q96LB2; MRGX1-HEK293 calcium flux, Fluo-4, BAM8-22 antagonism; hits give low values; B-score at 10 µM; 310,000 tested, 1.3% active; AID 588676;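 active = calcium-response B-score plate-corrected more than 3 library SD below zero, starting fluorescence within 5 deviations, no agonist response on first addition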;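 also: peak minus trough fluorescence over baseline after final BAM8-22 challenge near maximal dose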
Target sequence (Q96LB2 whole entry, looked up): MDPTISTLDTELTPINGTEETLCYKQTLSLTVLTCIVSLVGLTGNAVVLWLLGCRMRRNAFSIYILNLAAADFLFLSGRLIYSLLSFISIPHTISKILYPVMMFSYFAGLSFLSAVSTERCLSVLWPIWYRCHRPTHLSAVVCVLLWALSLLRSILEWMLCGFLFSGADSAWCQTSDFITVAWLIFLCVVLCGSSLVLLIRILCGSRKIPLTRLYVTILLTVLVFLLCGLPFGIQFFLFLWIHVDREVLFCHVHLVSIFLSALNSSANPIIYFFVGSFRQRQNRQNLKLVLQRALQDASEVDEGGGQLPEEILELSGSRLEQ
MrgX1 ag = agonists of human MrgX1 receptor | Q96LB2 | MrgX1-HEK293 cells, Fluo-4 calcium fluorescence, agonist mode; hits give high values | B-score at 10 µM | 310,000 tested, 0.44% active;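 active = calcium response B-score plate-corrected fluorescence ratio at least 3 library SD, with starting fluorescence B-score inside 5 SD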
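Material – MrgX1-expressing HEK293 cells · Input – 15,000 cells seeded per well · Dosing – compound as first of three additions · Times – overnight seeding, then 1 h dark dye loading · Measured by – kinetic Fluo-4 NW fluorescence of intracellular calcium · Read-out – B-scored fluorescence response ratio · Benchmarks – positive and negative control wells on each plate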
RGS4 block = human RGS4 inhibition. B-score at 10 µM. HEK293 M3R/RGS4 inducible, Fluo-4 calcium flux; hits give high values; triggered by carbachol at its EC20. 310,000 tested, 0.45% active. AID 463165;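 active = B-score, a plate-corrected calcium signal, over three deviations above library mean, with baseline fluorescence within five deviations of library mean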;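 also: RGS4 expression induced by doxycycline in cells with stable M3 receptor; B-score is computed from the integrated fluorescence ratio over baseline after carbachol; higher B-score means a larger calcium signal and so more RGS4 inhibition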
Lipid droplet = modulators of hepatic lipid droplet formation; 240,000 tested, 0.4% active; inhibition, % at 6.5 µM; AML12 mouse hepatocytes, oleate lipid droplets, BODIPY imaging;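 active = lipid droplet intensity inhibited by at least 50%, with more than 500 cells counted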
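Material – mouse AML12 hepatocyte cell line, fixed after treatment · Compound dosing – one dose, 6.5 µM compound · Times – compound with oleate, overnight · Measured by – Image-based BODIPY and DAPI two-channel analysis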
MrgX1 allo act = human MrgX1 positive allosteric modulation, primary screen; Q96LB2; MrgX1-HEK293, Fluo-4 calcium flux, FDSS; hits give high values; B-score at 10 µM; 310,000 tested, 0.63% active; AID 588675;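 active = plate-corrected calcium response at least 3 library SD above typical, normal starting fluorescence, not activating the receptor alone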;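 also: compound read alongside a low EC10 to EC30 dose of BAM8-22 agonist; peak minus trough fluorescence over baseline measured at the second addition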
RGS4 block valid = RGS4 inhibitor validation; 1,700 tested, 65% active; shares compounds with RGS4 block; calcium response, % at 10 µM; AID 492999; HEK293 M3R/RGS4, carbachol calcium Fluo-4 fluorescence; carbachol added at its EC20; 0 = buffer wells, 100 = carbachol control;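 active = duplicate-averaged calcium response above the buffer-only control mean plus 5 SD of those controls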;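 also: integrated fluorescence ratio F max minus min over baseline F0; higher response in RGS4-induced cells means RGS4 inhibition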
RGS4 uninduced = non-induced cell nonspecific activity of RGS4 inhibitors. shares compounds with RGS4 block. HEK293 M3R non-induced, carbachol calcium Fluo-4; submaximal (EC20) carbachol stimulus; buffer wells 0%, carbachol control wells 100%. activity (percent), % at 10 µM. 1,900 tested, 20% active; call rule not given here;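 also: RGS4 induction absent so cells express M3R without RGS4; higher means more calcium signal and flags a non-specific hit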
RGS4 inh ctr2 = second counter-screen for RGS4 inhibitors: non-induced cells without carbachol; shares compounds with RGS4 block; HEK293 M3R/RGS4 non-induced, Fluo-4 calcium, no carbachol; normalised: buffer wells 0%, carbachol wells 100%; calcium response (agonist-mode artifact), % at 10 µM; 1,900 tested, 22% active; AID 493001;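 active = duplicate-averaged calcium rise in uninduced cells above buffer wells' mean plus 5 SD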
Active calls of the source: *; i = inactive; . = not tested or not shown. This is a sample that favours compounds with a hit; in the whole collection about 3.8% have one here.

SMILES	RGS4 pot	MrgX1 antag	MrgX1 ag	RGS4 block	Lipid droplet	MrgX1 allo act	RGS4 block valid	RGS4 uninduced	RGS4 inh ctr2
C=CCNC(=O)COC(=O)c1nc2nccc(C)n2n1	i	i	i	i	12	i	.	i	i
Cc1ccc(Nc2ncnc3ccccc23)cc1	i	i	i	i	46	i	.	.	.
Cc1onc(-c2ccccc2)c1C(=O)Nc1ccccc1NC(=O)c1c(-c2ccccc2)noc1C	i	i	i	i	11	i	.	.	.
O=C1NC(c2ccc(-c3ccccc3[N+](=O)[O-])o2)C(C(=O)c2ccc(F)cc2)C(O)(C(F)(F)F)N1 (stereo not drawn)	i	i	i	i	14	i	.	32%*	7.5%*
O=C(c1cccc(C(=O)N2CCN(c3ncccn3)CC2)c1)N1CCN(c2ncccn2)CC1	i	i	i	i	.	i	.	.	.
NC(=O)[C@H]1CC2(CC(c3cccc(NC(=O)CC(c4ccccc4)c4ccccc4)c3)=NO2)CN1C(=O)c1ccccc1C(=O)c1ccccc1 (stereo partly drawn)	i	i	i	i	-4	i	.	.	.
CC(=O)Nc1cccc(C(=O)OCC(=O)Nc2c(C)nn(-c3ccccc3)c2C)c1	i	i	i	i	.	i	.	.	.
COc1ccc(CCC(=O)Nc2cc(S(C)(=O)=O)ccc2Cl)cc1	i	i	i	i	9	i	.	.	.
COc1ccc(/C(O)=C2/C(=O)C(=O)N(CCN3CCNCC3)C2c2cccc([N+](=O)[O-])c2)cc1 (stereo not drawn)	i	i	i	i	-1	i	.	.	.
O=S1(=O)CCC(N=Cc2ccc(-c3ccc(Cl)cc3)o2)C1 (stereo not drawn)	i	i	i	5.7*	1	i	7.5%*	i	i
Cc1ccn(CCC(=O)N2CCCC(CCC(=O)N3CCN(c4ccccn4)CC3)C2)n1 (stereo not drawn)	i	i	i	i	22	i	.	.	.
CC(=O)CSc1nnc(-c2ccc(S(=O)(=O)N3CCCC3)cc2)n1C	i	i	i	i	-14	i	.	.	.
Cc1nc(NC(=O)CSc2nc3cccnc3n2C2CCCCC2)sc1C	i	i	i	i	.	i	.	i	i
CCOC(=O)CNc1nnc(SCC(=O)OCC)[nH]c1=O	i	i	i	i	.	i	.	i	i
COC(=O)/C=C/S(=O)(=O)c1ccc(NC(C)=O)cc1	i	i	i	6*	.	i	54%*	38%*	13%*
Cc1c(Cl)cccc1NC(=O)Cn1cccc1	i	i	i	i	.	i	.	.	.
O=C(CCCCCNc1nc(=S)[nH]c2ccccc12)NCCc1c[nH]c2ccccc12	i	i	i	i	-6	i	.	.	.
Cc1cc(C)n(-c2nc(Nc3ccccc3)nc(-n3nc(C)cc3C)n2)n1	i	i	i	i	.	i	.	.	.
O=C(CSc1nc2ccccc2c(=O)n1Cc1ccco1)c1ccccc1	i	i	i	i	2	i	.	.	.
CC1=NN(c2ccc(C)cc2C)C(=O)C1C(c1cccc(O)c1)C1C(=O)N(c2ccc(C)cc2C)N=C1C (stereo not drawn)	i	i	i	5.3*	0	i	14%*	50%*	i
Oc1ccc(C[C@H]2CNCCN2CCC23CC4CC(CC(C4)C2)C3)cc1	i	i	i	i	.	i	.	i	i
